We go through eight compounds from ChEMBL document CHEMBL1909641, “Rational design of 2-pyrrolinones as inhibitors of HIV-1 integrase” (Bioorg Med Chem Lett, 2011).

The target of data set [1] is T1, Human immunodeficiency virus type 1 integrase (Human immunodeficiency virus 1, UniProt Q7ZJM1). Briefly: Inhibition of HIV1 integrase-mediated single strand tansfer of viral DNA after 30 mins by PAGE.
Data set [2] concerns the target T1, Human immunodeficiency virus type 1 integrase. Kind of data set: Inhibition of HIV1 integrase-mediated 3' processing of viral DNA after 30 mins by PAGE.
Data set [3] can be described thus: Cytotoxicity against human TZM-bl cells infected with HIV1 pNL4.3. The data set is classed as cell-based. A digest of the protocol: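 CC50 is the cytostatic concentration required to kill 50% of TZM-bl cells.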
Data set [4] has as its system Human immunodeficiency virus 1. Briefly: Antiviral activity against HIV1 pNL4.3 infected in human TZM-bl cells by luciferase reporter gene assay. The class given is functional, organism-based. On the technique in general: Reporter assays use an easily measured gene product as a stand-in for the process of interest.
The nature of data set [5]: Selectivity index, ratio of CC50 against human TZM-bl cells to EC50 for inhibition of HIV1 integrase activity in TZM-bl cells infected with HIV1 pNL4.3. The class given is toxicity, cell-based. The settings on record: read-out: Ratio CC50/EC50. Summed up: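 SI is calculated as the CC50 in TZM-bl cells divided by the antiviral EC50.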

T1 sequence (Q7ZJM1 whole entry): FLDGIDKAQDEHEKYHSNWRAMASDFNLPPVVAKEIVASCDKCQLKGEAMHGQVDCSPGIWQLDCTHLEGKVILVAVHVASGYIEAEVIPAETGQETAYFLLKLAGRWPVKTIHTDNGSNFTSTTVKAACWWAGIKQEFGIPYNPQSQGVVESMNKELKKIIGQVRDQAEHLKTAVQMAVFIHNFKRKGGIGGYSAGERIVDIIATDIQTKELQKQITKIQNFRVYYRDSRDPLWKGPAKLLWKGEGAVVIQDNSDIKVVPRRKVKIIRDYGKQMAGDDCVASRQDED

The term IC50 denotes the concentration that gives 50% inhibition. The low end stands for greater potency in that assay, the high end for weaker potency in that assay. In the case of `CN1C(=O)C(O)=C(C(=O)c2ccccc2)C1c1ccc([N+](=O)[O-])cc1` (stereo not given), the IC50 in data set [1] and in data set [2] was more than 100 µM in each case.

Turning to `CN1C(=O)C(O)=C(C(=O)c2ccccc2)C1c1cccc(Cl)c1` (stereo not given), the IC50 in data set [1] and in data set [2] was more than 100 µM throughout.

As a reminder, the CC50 is the concentration at which the toxic effect on the cells reaches its halfway point. Low values mean harm at low concentration, high ones better tolerance by the cells. A word on the EC50: it is the midpoint of the concentration-response curve. For the compound `COc1ccc(CCN2C(=O)C(O)=C(C(=O)c3ccccc3)C2c2ccccc2)cc1` (stereo not given), the IC50 in data set [1] was 45 µM; in data set [2], 80 µM. The same compound showed a CC50 in data set [3] of 830 µM. The EC50 entry in data set [4] (tzm-bl) was “Not Active”.

With `CC(C)CN1C(=O)C(O)=C(C(=O)c2ccccc2)C1c1ccccc1` (stereo not given), the IC50 in data set [1] and in data set [2] was more than 100 µM throughout.

With `COc1ccc(CCN2C(=O)C(O)=C(C(=O)c3ccccc3)C2c2ccc(O)cc2)cc1` (stereo not given), the figures for the IC50 in data set [1] and in data set [2] were 100 µM and more than 100 µM, respectively. The compound also came in with a CC50 in data set [3] of 459 µM. Besides, the EC50 result in data set [4] (tzm-bl) was “Not Active”.

Take `O=C(C1=C(O)C(=O)N(c2ccccc2)C1c1ccc([N+](=O)[O-])cc1)c1ccccc1` (stereo not given): the values for the IC50 in data set [1] and in data set [2] were 44 µM and 89 µM, respectively. Also, in data set [3], the CC50 was 790 µM. Also, in data set [4] (tzm-bl), the 50% effective concentration (EC50) result was “Not Active”.

As for `CN1C(=O)C(O)=C(C(=O)c2ccccn2)C1c1cccc(Cl)c1` (stereo not given), the IC50 in data set [1] and in data set [2] was more than 100 µM each time.

Turning to `COc1ccc(CCN2C(=O)C(O)=C(C(=O)c3ccccn3)C2c2cccc(Cl)c2)cc1` (stereo not given), the figures for the half-maximal inhibitory concentration (IC50) in data set [1] and in data set [2] were 40 µM and 77 µM, respectively. Also, in data set [3], it took 26.6 µM to reach half-maximal cytotoxicity (CC50). The EC50 in data set [4] (Human immunodeficiency virus 1, pNL4.3, TZM-bl, read-out: EC50) was determined as 0.317 µM. In addition, in data set [5], the selectivity ratio worked out at 83.7.
